Yeast life ext – yeast lifespan extension | S. cerevisiae growth with nicotinamide, OD615; deaD strain in restrictive glucose medium | inhibition of the nicotinamide effect, % at 10 µM | actives 0.68% (n = 130,000);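 active means inhibition above a set limit, placed 3 SD over the median of all compounds, cut at about 26% in these data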
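assay system = DeaD-strain S. cerevisiae | buffer or medium = restrictive glucose medium | reagent = 1.5 mM nicotinamide | compound = 10 µM single point, 0.25% DMSO | incubation = 48 h compound exposure at 30 °C, humidified | signal = OD615 measurement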
BB579 growth dn – chemicals that inhibit yeast BB579 growth in restrictive medium (lifespan-shortening candidates) | actives 0.51% (n = 140,000) | S. cerevisiae BB579 growth, OD615, 48 h | inhibition, % at 10 µM;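 active means inhibition above a set limit, 3 SD over the mean compound inhibition, cut at about 44% in these data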
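controls = amphotericin B 10 µg/mL, positive | assay system = DeaD yeast strain BB579 | schedule = 48 h compound exposure at 30 °C after 4 h preincubation | detection = OD615 turbidity measurement | medium = restrictive CSMM-D medium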
sdo1 growth – sdo1-depleted yeast growth rescue. S. cerevisiae sdo1-depleted JHY4D growth rescue, OD600 30 h; hits give high values; pdr5 snq2 efflux-pump mutant strain. z-score at 10 µM. actives 0.21% (n = 140,000). AID 817;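 active means z-score above 3 at both the 24 hr and the 30 hr optical density reads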
Phagocyt inh – blocks phagocytosis by macrophages | J774A.1 macrophage IgG-bead phagocytosis, imaging | inhibition, % at 5 µM | actives 0.07% (n = 110,000) | AID 1029;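 active means inhibition above the mean of the plate negative controls plus 5 SD, cut at about 13% in these data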;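 further: phagocytic index as fraction of beads internalized from green versus red external bead signal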
MRP1 act – activators of MRP-1. H69AR cells + doxorubicin, viability rescue, CellTiter-Glo. viability increase, % at 10 µM. actives 0.61% (n = 140,000). AID 799;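 active means viability gain under doxorubicin at or above a set limit, the compound median plus 3 SD, cut at about 4.7% in these data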;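 further: MRP-1 overexpressing cells given doxorubicin 25 µM after compound pretreatment; 18-22 h compound pretreatment then 72 h with doxorubicin before readout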
MRP resist rev – compounds reversing MRP-mediated drug resistance; H69AR cells + 2 uM doxorubicin, CellTiter-Glo, 72 h; differential viability (reversal), % at 10 µM; actives 0.04% (n = 85,000); AID 602;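 active means viability drop by adding the cancer drug above about 55%, with treated viability meeting a 40% cutoff, limit read from the data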;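 further: larger differential means the compound sensitizes cells more to doxorubicin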
Of the large screens only hits and unclear results are named; the others gave an inactive call; [ ] = remark or other dose. A selection: hits, their analogues and other compounds. The true share with any hit is near 2.1%.

O=C1/C(=C/c2ccc3c(c2)OCO3)N2CCC1CC2	none (no result: MRP resist rev)
COc1cc(/C=C/[N+](=O)[O-])ccc1O	Yeast life ext 35 (no result: Phagocyt inh, MRP resist rev)
COc1ccc(C(C)=O)cc1CC(C(=O)c1ccccc1)N(C)C (configuration not stated)	none (no result: MRP resist rev)
O=C1NC(=O)N(CCC2=CCCCC2)C(=O)/C1=C\c1cccs1	Yeast life ext 63 (no result: Phagocyt inh, MRP resist rev)
O=c1c2ccccc2nc(SCC2CCCCO2)n1-c1ccccc1 (configuration not stated)	none (no result: MRP resist rev)
Cc1ccnc(-n2c(C)cc(C=C3C(=O)N(C)C(=S)N(C)C3=O)c2C)c1	Yeast life ext 30 (no result: MRP resist rev)
CCN1/C(=C\C=C\C2=[N+](CC)c3ccccc3C2(C)C)C(C)(C)c2ccccc21	Phagocyt inh active[artifact]
CN1CCN(c2nc(N(C)C)oc(=O)c2C#N)CC1	none (no result: Phagocyt inh, MRP resist rev)
Cn1c(O)c(C=NC2C(=O)C3(C)CCC2C3(C)C)c(=O)n(C)c1=O (configuration not stated)	none
Cc1cc(C)cc(-n2c(C)cc(/C=C3\C(=O)NC(=O)N(C)C3=O)c2C)c1	none (no result: MRP resist rev)
O=C1NC(=O)C2(Cc3c(nc4ccccn4c3=O)N3CCCCCC32)C(=O)N1Cc1ccccc1 (configuration not stated)	none
O=P(NCc1ccccc1)(Oc1ccccc1)Oc1ccccc1	Yeast life ext 27 (no result: MRP resist rev)
COc1cc(/C=C2/C(=O)NC(=O)N(c3ccccc3)C2=O)ccc1O	none (no result: MRP resist rev)
CN1CCC2(CC1)C(C#N)=C(N)NC(S)=C2C#N	Yeast life ext 40 (no result: MRP resist rev)
CN1C(=O)/C(=C/c2cccn2-c2ccc3ccccc3c2)C(=O)NC1=S	Yeast life ext 49 (no result: MRP resist rev)
O=C(COc1ccc(Cl)cc1)N1CCN(Cc2ccccc2)CC1	MRP1 act 6.5
CC12CCCCC1=NC(c1ccc(Br)cc1)N2O (configuration not stated)	none
CCC(=NCCCn1ccnc1)c1c(O)n(Cc2ccccc2)c(=O)[nH]c1=O	none
OC(Cc1ccccc1)(c1ccccc1)C1CN2CCC1CC2 (configuration not stated)	none
Nc1cc(Cl)c2nonc2c1[N+](=O)[O-]	Yeast life ext 37 (no result: MRP resist rev)
O=C1/C(=C\c2ccc([N+](=O)[O-])cc2)N2CCC1CC2	Yeast life ext 35 (no result: MRP resist rev)
CCN(CC)S(=O)(=O)c1ccc(NN=C(C#N)C#N)cc1	MRP1 act 5.6 (no result: MRP resist rev)
Oc1c(Br)cc(Br)cc1Oc1ccc(Br)cc1Br	BB579 growth dn 83 (no result: Phagocyt inh, MRP resist rev)
COc1ccccc1CN1CCN(C(=O)COc2ccccc2)CC1	none
Cc1ccc(S(=O)(=O)N2CCCCC2)cc1NC(=O)CN1CC=C(c2ccccc2)CC1	none (no result: MRP resist rev)
Cc1ccc(N(C)C(=O)Oc2ccc(C(=O)c3ccc(Cl)cc3)cc2)cc1	Yeast life ext 82 (no result: MRP resist rev)
COc1ccc(N2C(=O)CC(N3CCC(n4c(=O)[nH]c5ccccc54)CC3)C2=O)cc1 (configuration not stated)	MRP1 act 5.5
CC12CCC3C(CCC4C/C(=N/O)CCC43C)C1CCC2O (configuration not stated)	none (no result: MRP resist rev)
Cc1cc(C)[n+](C2C3CC4CC(C3)CC2C4)o1 (configuration not stated)	none (no result: MRP resist rev)
O=C(Nc1ccc(F)cc1F)c1cccnc1Oc1cccc(C(F)(F)F)c1	Yeast life ext 36 (no result: Phagocyt inh, MRP resist rev)
C=CCN1C(=O)/C(=C/c2cccs2)C(=O)NC1=S	BB579 growth dn 75 (no result: MRP resist rev)
CC(=O)Nc1ccc(OC(=O)N(C)c2ccccc2)cc1	none
NCC1(CC(=O)O)CCCCC1	none (no result: Phagocyt inh)
CN(C)C=C1C(=O)N(C2CCCCC2)C(=O)N(C2CCCCC2)C1=O	Yeast life ext 39 (no result: Phagocyt inh)
CCCCOc1ccc(CCN)cc1Cl	none (no result: MRP resist rev)
CC(C)(C)C(O)C(Oc1ccc(Cl)cc1)n1cncn1 (configuration not stated)	BB579 growth dn 91
COCCCN1CCN(c2nnc3n2-c2sc(Br)cc2C(c2ccccc2Cl)=NC3)CC1	Yeast life ext 50 (no result: Phagocyt inh, MRP resist rev)
Cc1cc(C)cc(N2C(=O)NC(=O)/C(=C\c3cccn3-c3ccccc3)C2=O)c1	none (no result: Phagocyt inh, MRP resist rev)
C[C@]12CC[C@@H](O)C[C@@H]1CC[C@@H]1[C@@H]2CC[C@]2(C)[C@@H](O)CC[C@@H]12	Yeast life ext 29 (no result: Phagocyt inh)
Oc1c(Br)cc(Br)cc1CN1CCN(Cc2ccccc2)CC1	none
Cc1sc2ncn(CC(=O)N3CCC4(CC3)OCCO4)c(=O)c2c1C	none

Screening data from PubChem BioAssay.
